The results in this text go back to the RNAGym collection of RNA variant scans (doi:10.1126/science.aae0568).

To fix the notation:
B1: tRNA (parent)
chain: GUUCCGUUGGCGUAAUGGUAACGCGUCUCCCUCCUAAGGAGAAGACUGCGGGUUCGAGUCCCGUACGGAACG

Fewer inactive variants are shown than the library holds.

The variants in this data set derive from B1. Kind of data set: yeast fitness relative to wild type (ratio to wild type); higher = fitter; tRNA-Arg(CCU), competitive growth, 37 C, YPD. The method, boiled down:
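The tRNA-Arg(CCU) gene variants were made by chemical synthesis with a 3% per-site mutation rate at 69 sites and inserted at the native genomic locus of Saccharomyces cerevisiae. After pooling, the strains were competed in YPD at 37°C for 24 hours in six parallel replicates. Gene amplicons from the start population and each end population were read by 100-nucleotide paired-end sequencing, and Darwinian fitness relative to wild type was taken from genotype frequency changes. Genotypes needed ≥ 100 starting reads, and estimates < 0.5 were set to 0.5.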
As for GUUCCGUUGGCGUAAUGGUUACGCGUCUCCCUCCUAAGGGGGAGACUGCAGGUUCGAGUCCCGUACGGAACG [A20U A40G A42G G50A], the yeast fitness was not above 0.5.
The same measure for GUUCCGUUGGCGUAAUGGUUACGCGUCUCCGUCCUCAGGAGAAGGCUGCGGGUUCGAGUCCCGUACGGAUCG [A20U C31G A36C A45G A70U]: not above 0.5; for GUUCCGUUGGCGUAAUGGUUACGCGUCUCCCUCCUAAGGAGAGGACUGCGGGUUCGAAUCCCGUACGGAACG [A20U A43G G58A]: 0.91.
With GUUCCGUUGGCGUAAUGGUUACGCGUCUCCCUCCUAAGGAGAAGUCUGCGGGUUCGAGUCCCGUACGGAACG [A20U A45U], the yeast fitness stood at 0.777.
Under GUUCCGUUGGCGUAAUGGUUAGGCGUCUCCCUCCUAAGGGGAAGACUGCGGGUUCGAGUCCCGUAUGGAACG [A20U C22G A40G C66U] stands not above 0.5.
The same measure for GUUCCGUUGGCGUAAUGGUUACGCGUCUCACUCCUAAGGAGAAGACUGCGGAUUCGAGUCCCGUUCGGAACG [A20U C30A G52A A65U]: not above 0.5.
Regarding GUUCCGUUGGCGUAAUGGUUACGCGUCUCCCUCCUAAGGAGACGACUGCGGGUCCGAGUCCCGUACGGAACG [A20U A43C U54C], the yeast fitness is not above 0.5.
The same measure for GUUCCGUUGGCGUAAUGGUUACGCGUCUCCUUCCUAAGGAGAAGACUGCGGGUUCGUGUCCCGUACGGAACG [A20U C31U A57U]: 0.567.
Under GUUCCGUUGGCGUAAUGGUUACGAGUCUCCCUCCUAAGGAGAAGACUGCGGGUUCGCGUCCCGUACGGAACG [A20U C24A A57C] stands not above 0.5; under GUUCCGUUGGCGUAAUGGUUACGCGUGUACCUCCUAAGGAGAAGACUGCGGGUUCGGGUCCCGUGCGGAACG [A20U C27G C29A A57G A65G], not above 0.5; under GUUCCGUUGGCGUAAUGGUUACGCGUGUCCCUCCUAAGGAGAAGAGUGUGGGUUCGAGUCCCGUACGGAACG [A20U C27G C46G C49U], not above 0.5.
Under GUUCCGUUGGCGUAAUGGUUACGCGUCUCCUUCCUAACGAGAAGACUGCGGGUUCGAGUCCCGUACGGAACG [A20U C31U G38C] stands 0.553.
In the case of GUUCCGUUGGCGUAAUGGUUACGCGUUUCCCCCCUAAGGAGAAGACUGCGGCUUCGAGUCCCGUACGGAACG [A20U C27U U32C G52C], the yeast fitness was not above 0.5.
The same measure for GUUCCGUUGGCGUAAUGGUUACGGGUCUCCCUCCUAAGGAGAAGACUGCGGGUUCGAGUCCCAUUCGGAACG [A20U C24G G63A A65U]: not above 0.5.
Under GUUCCGUUGGCGUAAUGGUUACGUGUCUCCCUCCUAAGGAGAGGACUGCGGGUUCGAGACCCGUACGGAACG [A20U C24U A43G U59A] stands not above 0.5.
Regarding GUUCCGUUGGCGUAAUGGUUAUGUGUCUCCCUCCUAAGGAGAAGACUGCGGGUUCGAGUCCCGUACGGAACG [A20U C22U C24U], the yeast fitness was not above 0.5.
On to GUUCCGUUGGCGUAAUGGUUACGCGUCUCCCUCCUAAGGUGAAGACUGCGGGUUCGAGUCCCGUACGGUACG [A20U A40U A69U], for which the yeast fitness came to 0.73.
The same measure for GUUCCGUUGGCGUAAUGGUUACGCGUCUCCCUCCUAAGGAGAAGACUGCGGGUUCGAGUCCCGUACGGACCG [A20U A70C]: 0.977; for GUUCCGUUGGCGUAAUGGUUACGCGUAUCCCUCCUAAGGAGAAGACUGCGGGUUCGAGUCCCGUACGGAACG [A20U C27A]: 0.717; for GUUCCGUUGGCGUAAUGGUUACGCGUUUCCCUCCUAAGGAGAAGACUGCGGGUUCGAGUCCCGUACGGAACG [A20U C27U]: 1.05.
For GUUCCGUUGGCGUAAUGGUUACGCGUCUCCCUCCUAAGGAGAAGGCUGCAGAUUCGAGUCCCGUACGGAACG [A20U A45G G50A G52A], the yeast fitness was 0.602.
Regarding GUUCCGUUGGCGUAAUGGUUACGCGUCUCCCUCCUAAGGAGAAGACUGCGGGUUCGAGUCCCGUCCGGAACG [A20U A65C], the yeast fitness came to 0.823.
The same measure for GUUCCGUUGGCGUAAUGGUUACGCGUCUCCCUCCUAAGGAGAGGACUGCGGGUUCGAGUCCCGUACGGAUCG [A20U A43G A70U]: 0.661; for GUUCCGUUGGCGUAAUGGUUACGCGUCUCCCUCCUAAGGAGAAGCCUGCGGGUUCGAGUCCCGUCCGGAACG [A20U A45C A65C]: 0.63.
GUUCCGUUGGCGUAAUGGUUACGCGUCUCCCUUCUAAGGAGAGGACUGCGGGUUCGAGUCCCGCACGGAACG [A20U C33U A43G U64C]: the yeast fitness was not above 0.5.
The same measure for GUUCCGUUGGCGUAAUGGUUACGCGUCUCCCUCAUAAGGAGAAGACUGCGGGUUGGAGUCCCGUAAGGAACG [A20U C34A C55G C66A]: 0.561.
The same measure for GUUCCGUUGGCGUAAUGGUUACGCGUCUCCCUCCUAAGGAGGAGACUGCGGGUUCGAGUCCCGUGCGGAACG [A20U A42G A65G]: 0.689; for GUUCCGUUGGCGUAAUGGUUACGCGUCUCCCUCCUAAGGAGAAGCCUGCGGCUUCGAGUCCCGUACGGAACG [A20U A45C G52C]: 0.568.
With GUUCCGUUGGCGUAAUGGUUACGCGUAUCCCUCCUAAGGCGAAGAAUGCGGGUUCGAGUCCCGUACGGAACG [A20U C27A A40C C46A], the yeast fitness is not above 0.5.
The same measure for GUUCCGUUGGCGUAAUGGUUACGCGUCUCCCUCCUAAGGAGAUGACUGCGGGUUAGAGUCCCGAACGGAACG [A20U A43U C55A U64A]: not above 0.5; for GUUCCGUUGGCGUAAUGGUUACGCGUCUCCCUCCUAAGGAGAUGACUGAGGGUUCGACUCCCGUACGGAACG [A20U A43U C49A G58C]: 0.535.
The same measure for GUUCCGUUGGCGUAAUGGUUACGCGUCUCCCUCAUAAGGAGAAGACUGCGGGUUCGAGUCCCGUACGGAACG [A20U C34A]: 0.7; for GUUCCGUUGGCGUAAUGGUUACGCGUCUCCUUCCUAAGGAGAAGACUGCGGGUUCGAGUCCAGUACGGUACG [A20U C31U C62A A69U]: not above 0.5; for GUUCCGUUGGCGUAAUGGUUACGCGUCUCCCUCCUAAGGGGAAGACUGCGGGUUCGGGUCCCGUACGGAACG [A20U A40G A57G]: 0.67.
Under GUUCCGUUGGCGUAAUGGUUACGCGUCUCCUUCCUAAGGAGAAGACUGCGGGUUCGAGUCCUGUACGGAACG [A20U C31U C62U] stands 0.826; under GUUCCGUUGGCGUAAUGGUUACGCGUCUCCUUCCUAAGGAGAAGACUGCGGGUUCAAGUCUCGUACGGAACG [A20U C31U G56A C61U], not above 0.5.
As for GUUCCGUUGGCGUAAUGGUUACGCGUCUCCGUCCUAAGGAGAAGACUGCGGGUUCGAGUCCCGUACGGAACG [A20U C31G], the yeast fitness is 0.865.
Under GUUCCGUUGGCGUAAUGGUUAGGCGUCUCCCUCCUAAGGGGAAGACUGCGGGUUCGAGUCCCGUACGGAUCG [A20U C22G A40G A70U] stands not above 0.5.
